target: KiSS-1 receptor (Homo sapiens, UniProt Q969F8); assay: Agonist activity at recombinant human KISS1R expressed in CHO cells assessed as intracellular calcium mobilization incubated for 30 mins at 37 degC and 30 mins at room temperature by Fluo-4 NW staining-based FLIPR assay relative to Metastin (45 to 54); format: functional, cell-based
In short: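 CHO cells stably expressing human KISS1R seeded at 15,000 cells/well, cultured 24 h, then loaded with Fluo-4 Direct in HBSS with 4 mM probenecid and 0.1% BSA (30 min 37 °C, 30 min room temperature). Compounds from 10 µM DMSO stocks diluted in sample buffer and added. Fluorescence read for 2 min at 2 s intervals. Peak counts give agonist activity. EC50 expressed as ratio to metastin(45-54).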

KiSS-1 receptor, sequence (Q969F8 whole entry): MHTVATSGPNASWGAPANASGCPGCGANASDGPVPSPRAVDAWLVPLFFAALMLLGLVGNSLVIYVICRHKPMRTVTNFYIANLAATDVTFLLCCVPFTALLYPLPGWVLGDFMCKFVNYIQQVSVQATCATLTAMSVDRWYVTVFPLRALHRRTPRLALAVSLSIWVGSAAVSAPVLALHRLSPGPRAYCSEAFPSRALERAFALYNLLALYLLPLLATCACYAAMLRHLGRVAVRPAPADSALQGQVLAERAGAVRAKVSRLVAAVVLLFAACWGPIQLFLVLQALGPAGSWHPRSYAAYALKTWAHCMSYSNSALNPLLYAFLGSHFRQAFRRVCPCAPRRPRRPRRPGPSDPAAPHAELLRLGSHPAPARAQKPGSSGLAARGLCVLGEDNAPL

| SMILES | fold change (FC) |
| --- | --- |
| CNC(=N)NCCC[C@H](NC(=O)[C@H](CC(C)C)NC(=O)NNC(=O)[C@H](Cc1ccccc1)NC(=O)[C@H](CO)NC(=O)[C@H](CC(N)=O)NC(=O)[C@@H](Cc1ccncc1)NC(=O)[C@H](CC(N)=O)NC(=O)[C@H](N)Cc1ccc(O)cc1)C(=O)N[C@@H](Cc1ccccc1)C(N)=O | 3.6 |
| CNC(=N)NCCC[C@H](NC(=O)[C@H](CC(C)C)NC(=O)NNC(=O)[C@H](Cc1ccccc1)NC(=O)[C@H](CO)NC(=O)[C@H](CC(N)=O)NC(=O)[C@@H](NC(=O)[C@@H](CC(N)=O)NC(=O)[C@H](N)Cc1ccc(O)cc1)[C@@H](C)O)C(=O)N[C@@H](Cc1ccccc1)C(N)=O | 7.3 |
| CNC(=N)NCCC[C@H](NC(=O)[C@H](CC(C)C)NC(=O)NNC(=O)[C@H](Cc1ccccc1)NC(=O)[C@H](CO)NC(=O)[C@H](CC(N)=O)NC(=O)[C@H](Cc1ccccc1)NC(=O)[C@H](N)Cc1cccnc1)C(=O)N[C@@H](Cc1ccccc1)C(N)=O | 5.8 |
| CNC(=N)NCCC[C@H](NC(=O)[C@H](CC(C)C)NC(=O)NNC(=O)[C@H](Cc1ccccc1)NC(=O)[C@H](CO)NC(=O)[C@H](CC(N)=O)NC(=O)[C@H](Cc1ccncc1)NC(=O)[C@@H](CC(N)=O)NC(=O)[C@@H](N)Cc1ccc(O)cc1)C(=O)N[C@@H](Cc1ccccc1)C(N)=O | 2.7 |
| CNC(=N)NCCC[C@H](NC(=O)[C@H](CC(C)C)NC(=O)NNC(=O)[C@H](Cc1ccccc1)NC(=O)[C@H](CO)NC(=O)[C@H](CC(N)=O)NC(=O)[C@H](Cc1ccncc1)NC(=O)[C@@H](CC(N)=O)NC(=O)[C@H](N)Cc1ccc(O)cc1)C(=O)N[C@@H](Cc1ccccc1)C(N)=O | 1.7 |
| CNC(=N)NCCC[C@H](NC(=O)[C@H](CC(C)C)NC(=O)NNC(=O)[C@H](Cc1ccccc1)NC(=O)[C@H](CO)NC(=O)[C@H](CC(N)=O)NC(=O)[C@H](Cc1ccncc1)NC(=O)[C@H](CC(N)=O)NC(=O)[C@H](N)Cc1ccc(O)cc1)C(=O)N[C@@H](Cc1ccccc1)C(N)=O | 5 |

Further lines, results first:

| fold change (FC) | SMILES |
| --- | --- |
| 8.6 | CNC(=N)NCCC[C@H](NC(=O)[C@H](CC(C)C)NC(=O)NNC(=O)[C@H](Cc1ccccc1)NC(=O)[C@H](CO)NC(=O)[C@H](CC(N)=O)NC(=O)[C@@H](Cc1c[nH]c2ccccc12)NC(=O)[C@@H](CC(N)=O)NC(=O)[C@H](N)Cc1ccc(O)cc1)C(=O)N[C@@H](Cc1ccccc1)C(N)=O |
| 3.7 | CNC(=N)NCCC[C@H](NC(=O)[C@H](CC(C)C)NC(=O)NNC(=O)[C@H](Cc1ccccc1)NC(=O)[C@H](CO)NC(=O)[C@H](CC(N)=O)NC(=O)[C@@H](Cc1c[nH]c2ccccc12)NC(=O)[C@H](CC(N)=O)NC(=O)[C@H](N)Cc1ccc(O)cc1)C(=O)N[C@@H](Cc1ccccc1)C(N)=O |
| 3.7 | CNC(=N)NCCC[C@H](NC(=O)[C@H](CC(C)C)NC(=O)NNC(=O)[C@H](Cc1ccccc1)NC(=O)[C@H](CO)NC(=O)[C@H](CC(N)=O)NC(=O)[C@H](Cc1c[nH]c2ccccc12)NC(=O)[C@@H](CO)NC(=O)[C@H](N)Cc1ccc(O)cc1)C(=O)N[C@@H](Cc1ccccc1)C(N)=O |
| 2.8 | CNC(=N)NCCC[C@H](NC(=O)[C@H](CC(C)C)NC(=O)NNC(=O)[C@H](Cc1ccccc1)NC(=O)[C@H](CO)NC(=O)[C@H](CC(N)=O)NC(=O)[C@H](Cc1c[nH]c2ccccc12)NC(=O)[C@H](CC(N)=O)NC(=O)[C@H](N)Cc1ccc(O)cc1)C(=O)N[C@@H](Cc1ccccc1)C(N)=O |
| 8.7 | CNC(=N)NCCC[C@H](NC(=O)[C@H](CC(C)C)NC(=O)NNC(=O)[C@H](Cc1ccccc1)NC(=O)[C@H](CO)NC(=O)[C@H](CC(N)=O)NC(=O)[C@H](Cc1c[nH]c2ccccc12)NC(=O)[C@H](N)Cc1cccnc1)C(=O)N[C@@H](Cc1ccccc1)C(N)=O |
| 7.7 | CNC(=N)NCCC[C@H](NC(=O)[C@H](CC(C)C)NC(=O)NNC(=O)[C@H](Cc1ccccc1)NC(=O)[C@H](CO)NC(=O)[C@H](CC(N)=O)NC(=O)[C@H](Cc1ccccc1)NC(=O)[C@H](N)Cc1ccc(O)cc1)C(=O)N[C@@H](Cc1ccccc1)C(N)=O |
